These results are taken from ChEMBL document CHEMBL1155675, “New triterpenoid sulfates from the red alga Tricleocarpa fragilis” (J Nat Prod, 2000).

SMILES strings stand for the structures.

The test system of one data set is A549. As to the kind of experiment: Cytotoxicity against human A549 cells. The format is functional, cell-based.
The subject of a further data set is HT-29. Briefly: Cytotoxicity against human HT29 cells. The class given is functional, cell-based.
The nature of data set [1]: Cytotoxicity against human MEL28 cells. The class given is functional, cell-based. Particulars: SK-MEL-28.
A further data set has as its system P388. As to the kind of experiment: Cytotoxicity against mouse P388 cells. The class given is functional, cell-based.
Data set [2] deals with Artemia. As to the kind of experiment: Toxicity against brine shrimp assessed as immobilization at 17 ug/ml. The format is organism-based. Particulars: in vivo. A digest of the protocol: (§1)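 Brine shrimp immobilization was scored in a 96-well plate format and reported as percent immobilization with 90% confidence intervals. Where both monovalent and divalent cation salts of a sulfate were isolated, the divalent cation salt was the one tested.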

The test system of data set [3] is Artemia. As to the kind of experiment: Toxicity against brine shrimp assessed as immobilization at 50 ug/ml. The class given is organism-based. To be noted: in vivo. Put shortly: as §1

Take `COC(=O)[C@]1(C)[C@@H](OS(=O)(=O)[O-])CC[C@]23C[C@]24CC[C@]2(C)[C@@H]([C@H](C)CC(=O)C=C(C)C)CC[C@@]2(C)[C@@H]4CC[C@@H]13.[Na+]`: the IC50 (in the data set with A549; in the data set with HT-29; in data set [1]; in the data set with P388) was > 10 µg/mL in each case.
For `CC(C)=C[C@H](O)C[C@@H](C)[C@H]1CC[C@@]2(C)[C@@H]3CC[C@H]4C(C)(C)[C@@H](OS(=O)(=O)O)CC[C@@]45C[C@@]35CC[C@]12C`, the IC50 (in the data set on A549; with HT-29; in data set [1]; in the data set on P388) was > 2 µg/mL throughout.
With `COC(=O)[C@]1(C)[C@@H](OS(=O)(=O)O)CC[C@]23C[C@]24CC[C@]2(C)[C@@H]([C@H](C)C[C@@H](O)C=C(C)C)CC[C@@]2(C)[C@@H]4CC[C@@H]13`, the IC50 (with A549; in the data set on HT-29; in data set [1]; in the data set with P388) was > 10 µg/mL throughout. In addition, the Activity in the data set on Artemia [2] is reported as 55.7%.
With `CC(C)=CC(=O)C[C@@H](C)[C@H]1CC[C@@]2(C)[C@@H]3CC[C@H]4C(C)(C)[C@@H](OS(=O)(=O)O)CC[C@@]45C[C@@]35CC[C@]12C`, the IC50 (with A549; in the data set with HT-29; in data set [1]; with P388) was > 10 µg/mL throughout.
Regarding `COC(=O)[C@]1(C)[C@@H](OS(=O)(=O)[O-])CC[C@]23C[C@]24CC[C@]2(C)[C@@H]([C@H](C)CC(=O)C=C(C)C)CC[C@@]2(C)[C@@H]4CC[C@@H]13.COC(=O)[C@]1(C)[C@@H](OS(=O)(=O)[O-])CC[C@]23C[C@]24CC[C@]2(C)[C@@H]([C@H](C)CC(=O)C=C(C)C)CC[C@@]2(C)[C@@H]4CC[C@@H]13.[Mg+2]`, the IC50 (with A549; in the data set with HT-29; in data set [1]; with P388) was > 10 µg/mL each time.
On to `COC(=O)[C@@H]1[C@@H](OS(=O)(=O)O)CC[C@]2(C)C3=C(CC[C@@H]12)[C@]1(C)CC[C@H]([C@H](C)C[C@@H](O)C=C(C)C)[C@@]1(C)CC3`, for which the IC50 (with A549; in the data set on HT-29; in data set [1]; with P388) was > 2 µg/mL in each case.
Take `COC(=O)[C@@H]1[C@@H](OS(=O)(=O)O)CC[C@]23C[C@]24CC[C@]2(C)[C@@H]([C@H](C)C[C@@H](O)C=C(C)C)CC[C@@]2(C)[C@@H]4CC[C@@H]13`: the IC50 (with A549; with HT-29; in data set [1]; in the data set with P388) was > 1 µg/mL in each case. For the same compound, the Activity in the data set with Artemia [3] turned out to be 39.1%.
Consider `COC(=O)[C@@H]1[C@@H](OS(=O)(=O)O)CC[C@]23C[C@]24CC[C@]2(C)[C@@H]([C@H](C)CC(=O)C=C(C)C)CC[C@@]2(C)[C@@H]4CC[C@@H]13`, for which the concentration for half-maximal inhibition (IC50) (with A549; with HT-29; in data set [1]; in the data set on P388) was > 1 µg/mL in each case.
With `COC(=O)[C@]1(C)[C@@H](OS(=O)(=O)[O-])CC[C@]23C[C@]24CC[C@]2(C)[C@@H]([C@H](C)CC(=O)C=C(C)C)CC[C@@]2(C)[C@@H]4CC[C@@H]13.COC(=O)[C@]1(C)[C@@H](OS(=O)(=O)[O-])CC[C@]23C[C@]24CC[C@]2(C)[C@@H]([C@H](C)CC(=O)C=C(C)C)CC[C@@]2(C)[C@@H]4CC[C@@H]13.[Ca+2]`, the IC50 (in the data set on A549; with HT-29; in data set [1]; in the data set on P388) was > 10 µg/mL in each case.
In the case of `CC(C)=C[C@H](O)C[C@@H](C)[C@H]1CC[C@@]2(C)[C@@H]3CC[C@H]4[C@](C)(CO)[C@@H](OS(=O)(=O)O)CC[C@@]45C[C@@]35CC[C@]12C`, the IC50 (with A549; in the data set on HT-29; in data set [1]; in the data set with P388) was > 10 µg/mL each time. In addition, the Activity in the data set with Artemia [2] turned out to be 47.1%.
Take `COC(=O)[C@@H]1[C@@H](OS(=O)(=O)O)CC[C@]2(C)C3=C(CC[C@@H]12)[C@]1(C)CC[C@H]([C@H](C)CC(=O)C=C(C)C)[C@@]1(C)CC3`: the IC50 (with A549; in the data set on HT-29; in data set [1]; in the data set on P388) was > 1 µg/mL throughout. Further, the Activity in the data set on Artemia [3] came out at 35.5%.
For the compound `COC(=O)[C@]1(C)[C@@H](OS(=O)(=O)O)CC[C@]23C[C@]24CC[C@]2(C)[C@@H]([C@H](C)CC(=O)C=C(C)C)CC[C@@]2(C)[C@@H]4CC[C@@H]13`, the IC50 (in the data set with A549; in the data set on HT-29; in data set [1]; in the data set with P388) was > 10 µg/mL throughout.
For `CC(C)=CC(=O)C[C@@H](C)[C@H]1CC[C@@]2(C)[C@@H]3CC[C@H]4[C@](C)(CO)[C@@H](OS(=O)(=O)O)CC[C@@]45C[C@@]35CC[C@]12C`, the IC50 (in the data set with A549; with HT-29; in data set [1]; in the data set on P388) was > 2 µg/mL in each case.

As a reminder, the IC50 is the midpoint of a concentration-inhibition curve. Read a low IC50 as higher potency.
